Experimental data taken from ChEMBL document CHEMBL5653631, “A Potent and Selective ULK1 Inhibitor Suppresses Autophagy and Sensitizes Cancer Cells to Nutrient Stress” (iScience, 2018).

Tests used:
[1] = target: RAC-gamma serine/threonine-protein kinase (Homo sapiens) (UniProt Q9Y243); experiment: Inhibition of human recombinant AKT3 at 40 nM related to control ULK1
Summary of the method: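 Radiometric activity assays in a panel of 327 human recombinant kinases, each run in duplicate at one inhibitor concentration. Activity remaining is expressed as percent of vehicle control, and percent inhibition is calculated as 100% minus percent activity remaining.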

[2] = target: T1, Dual specificity tyrosine-phosphorylation-regulated kinase 2 (Homo sapiens) (UniProt Q92630); experiment: Inhibition of human recombinant DYRK2 at 40 nM related to control ULK1
T1 sequence (whole entry): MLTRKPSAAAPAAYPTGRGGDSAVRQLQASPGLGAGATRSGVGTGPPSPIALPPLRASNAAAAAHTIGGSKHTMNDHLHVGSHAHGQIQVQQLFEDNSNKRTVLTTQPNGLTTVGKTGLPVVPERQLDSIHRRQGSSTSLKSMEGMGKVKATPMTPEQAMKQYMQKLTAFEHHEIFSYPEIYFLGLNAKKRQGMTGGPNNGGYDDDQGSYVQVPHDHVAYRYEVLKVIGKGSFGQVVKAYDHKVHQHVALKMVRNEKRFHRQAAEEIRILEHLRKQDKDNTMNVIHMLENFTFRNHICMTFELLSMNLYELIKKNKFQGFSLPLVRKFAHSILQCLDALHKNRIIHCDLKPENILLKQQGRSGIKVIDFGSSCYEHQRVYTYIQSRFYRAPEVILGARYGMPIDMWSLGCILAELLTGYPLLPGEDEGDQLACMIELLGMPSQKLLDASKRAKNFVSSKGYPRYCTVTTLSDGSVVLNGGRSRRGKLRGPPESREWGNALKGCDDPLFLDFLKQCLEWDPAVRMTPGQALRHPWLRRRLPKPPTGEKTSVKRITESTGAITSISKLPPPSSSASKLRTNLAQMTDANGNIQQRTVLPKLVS

[3] = target: T2, Serine/threonine-protein kinase tousled-like 1 (Homo sapiens) (UniProt Q9UKI8); experiment: Inhibition of human recombinant TLK1 at 500 nM related to control ULK1
T2 sequence (whole entry): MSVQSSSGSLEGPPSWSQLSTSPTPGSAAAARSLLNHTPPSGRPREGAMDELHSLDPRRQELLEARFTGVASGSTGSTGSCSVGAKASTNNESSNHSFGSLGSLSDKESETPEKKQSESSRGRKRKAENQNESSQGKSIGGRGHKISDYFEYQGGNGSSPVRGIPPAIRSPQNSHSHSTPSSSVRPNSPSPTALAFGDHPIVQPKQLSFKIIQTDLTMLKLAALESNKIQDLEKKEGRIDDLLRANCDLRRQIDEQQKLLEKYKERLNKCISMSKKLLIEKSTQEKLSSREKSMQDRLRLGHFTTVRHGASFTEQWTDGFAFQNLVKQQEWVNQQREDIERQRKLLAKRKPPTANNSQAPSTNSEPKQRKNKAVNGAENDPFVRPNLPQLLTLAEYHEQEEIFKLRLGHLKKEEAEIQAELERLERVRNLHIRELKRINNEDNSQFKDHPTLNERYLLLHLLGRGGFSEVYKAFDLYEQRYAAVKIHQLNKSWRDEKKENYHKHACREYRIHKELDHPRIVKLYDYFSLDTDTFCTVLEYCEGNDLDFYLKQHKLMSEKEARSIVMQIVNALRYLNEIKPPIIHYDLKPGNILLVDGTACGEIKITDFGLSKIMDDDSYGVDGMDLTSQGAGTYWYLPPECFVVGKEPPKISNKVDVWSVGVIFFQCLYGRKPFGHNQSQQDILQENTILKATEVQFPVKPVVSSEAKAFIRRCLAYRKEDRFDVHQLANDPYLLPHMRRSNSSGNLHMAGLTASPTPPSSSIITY

[4] = target: Ephrin type-A receptor 4 (Homo sapiens) (UniProt P54764); experiment: Inhibition of human recombinant EphA4 at 500 nM in presence of ATP by radiometric assay relative to control
[5] = target: Receptor tyrosine-protein kinase erbB-2 (Homo sapiens) (UniProt P04626); experiment: Inhibition of human recombinant ErbB2 at 500 nM related to control ULK1
[6] = target: Serine/threonine-protein kinase 4 (MST1/STK4) (Homo sapiens) (UniProt Q13043); experiment: Inhibition of human recombinant MST1 at 15 nM in presence of ATP by radiometric assay relative to control
[7] = target: Tau-tubulin kinase 1 (Homo sapiens) (UniProt Q5TCY1); experiment: Inhibition of human recombinant TTBK1 at 15 nM related to control ULK1
[8] = target: Serine/threonine-protein kinase SIK2 (Homo sapiens) (UniProt Q9H0K1); experiment: Inhibition of human recombinant QIK at 15 nM in presence of ATP by radiometric assay relative to control
[9] = target: T3, SNF-related serine/threonine-protein kinase (Homo sapiens) (UniProt Q9NRH2); experiment: Inhibition of human recombinant SNRK at 15 nM in presence of ATP by radiometric assay relative to control
T3 sequence (whole entry): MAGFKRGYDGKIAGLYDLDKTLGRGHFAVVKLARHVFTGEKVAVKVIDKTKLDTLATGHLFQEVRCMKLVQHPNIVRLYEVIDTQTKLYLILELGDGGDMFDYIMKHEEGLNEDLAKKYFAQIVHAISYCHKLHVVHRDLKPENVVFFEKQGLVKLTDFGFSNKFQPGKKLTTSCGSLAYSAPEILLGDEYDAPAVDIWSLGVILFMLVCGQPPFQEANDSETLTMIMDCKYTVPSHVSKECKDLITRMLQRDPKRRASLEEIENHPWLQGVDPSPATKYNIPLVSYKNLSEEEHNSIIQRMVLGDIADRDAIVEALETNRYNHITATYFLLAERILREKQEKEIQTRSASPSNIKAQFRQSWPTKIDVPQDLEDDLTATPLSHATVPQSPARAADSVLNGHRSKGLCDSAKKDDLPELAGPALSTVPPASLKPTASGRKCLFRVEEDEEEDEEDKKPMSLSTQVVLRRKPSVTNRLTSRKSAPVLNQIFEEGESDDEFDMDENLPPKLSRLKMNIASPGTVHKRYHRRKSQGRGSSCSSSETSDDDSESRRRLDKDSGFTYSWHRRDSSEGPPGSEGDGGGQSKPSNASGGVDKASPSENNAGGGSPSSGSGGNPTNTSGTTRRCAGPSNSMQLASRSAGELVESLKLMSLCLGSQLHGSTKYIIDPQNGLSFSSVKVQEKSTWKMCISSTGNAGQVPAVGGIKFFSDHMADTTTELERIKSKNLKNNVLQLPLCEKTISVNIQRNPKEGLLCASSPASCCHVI

Chain of Serine/threonine-protein kinase 4 (MST1/STK4) (Homo sapiens) (Q13043 whole entry, looked up): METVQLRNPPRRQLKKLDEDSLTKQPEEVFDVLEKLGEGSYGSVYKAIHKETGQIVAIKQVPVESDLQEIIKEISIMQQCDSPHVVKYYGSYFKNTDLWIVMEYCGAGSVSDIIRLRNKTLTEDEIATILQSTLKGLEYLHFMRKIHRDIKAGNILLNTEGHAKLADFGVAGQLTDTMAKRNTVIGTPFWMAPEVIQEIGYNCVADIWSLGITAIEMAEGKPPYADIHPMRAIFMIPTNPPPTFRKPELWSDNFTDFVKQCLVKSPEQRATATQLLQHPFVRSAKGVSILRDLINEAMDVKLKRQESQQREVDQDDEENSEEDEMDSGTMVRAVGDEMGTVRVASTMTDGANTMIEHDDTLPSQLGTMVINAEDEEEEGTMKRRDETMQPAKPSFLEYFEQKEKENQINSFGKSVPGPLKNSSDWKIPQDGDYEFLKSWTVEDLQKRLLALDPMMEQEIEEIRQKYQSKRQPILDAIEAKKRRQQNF
Chain of Receptor tyrosine-protein kinase erbB-2 (Homo sapiens) (P04626 whole entry): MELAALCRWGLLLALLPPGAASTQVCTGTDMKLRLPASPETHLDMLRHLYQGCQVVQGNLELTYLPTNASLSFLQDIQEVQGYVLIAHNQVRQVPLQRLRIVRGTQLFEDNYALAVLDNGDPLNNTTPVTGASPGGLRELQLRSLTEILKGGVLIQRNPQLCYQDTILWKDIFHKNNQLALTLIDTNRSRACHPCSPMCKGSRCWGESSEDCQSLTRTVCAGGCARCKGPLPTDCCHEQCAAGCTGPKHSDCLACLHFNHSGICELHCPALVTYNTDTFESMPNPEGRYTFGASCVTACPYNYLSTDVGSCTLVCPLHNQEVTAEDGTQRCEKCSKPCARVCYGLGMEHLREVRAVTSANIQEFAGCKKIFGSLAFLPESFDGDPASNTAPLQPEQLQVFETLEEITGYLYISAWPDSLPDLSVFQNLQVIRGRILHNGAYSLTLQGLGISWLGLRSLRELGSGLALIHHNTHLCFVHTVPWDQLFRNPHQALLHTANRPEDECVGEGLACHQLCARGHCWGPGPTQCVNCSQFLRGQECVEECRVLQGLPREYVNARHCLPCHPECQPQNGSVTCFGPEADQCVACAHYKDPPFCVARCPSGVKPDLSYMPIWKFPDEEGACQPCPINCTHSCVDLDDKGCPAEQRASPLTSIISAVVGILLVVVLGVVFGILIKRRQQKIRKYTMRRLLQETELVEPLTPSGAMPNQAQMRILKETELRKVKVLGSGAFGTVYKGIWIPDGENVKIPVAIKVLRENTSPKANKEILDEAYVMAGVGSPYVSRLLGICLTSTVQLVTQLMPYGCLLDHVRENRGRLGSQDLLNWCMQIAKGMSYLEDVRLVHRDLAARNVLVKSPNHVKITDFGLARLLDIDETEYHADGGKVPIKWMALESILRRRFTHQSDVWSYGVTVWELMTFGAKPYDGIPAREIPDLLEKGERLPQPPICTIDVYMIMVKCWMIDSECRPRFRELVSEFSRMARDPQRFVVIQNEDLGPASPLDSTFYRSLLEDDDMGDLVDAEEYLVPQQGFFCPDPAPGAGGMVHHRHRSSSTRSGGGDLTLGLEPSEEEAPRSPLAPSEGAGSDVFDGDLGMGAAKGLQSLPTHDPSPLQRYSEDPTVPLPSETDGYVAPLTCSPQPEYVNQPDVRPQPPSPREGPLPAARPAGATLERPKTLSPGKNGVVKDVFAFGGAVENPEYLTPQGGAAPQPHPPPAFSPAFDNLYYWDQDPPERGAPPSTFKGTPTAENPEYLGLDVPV
Chain of Tau-tubulin kinase 1 (Homo sapiens) (Q5TCY1 whole entry): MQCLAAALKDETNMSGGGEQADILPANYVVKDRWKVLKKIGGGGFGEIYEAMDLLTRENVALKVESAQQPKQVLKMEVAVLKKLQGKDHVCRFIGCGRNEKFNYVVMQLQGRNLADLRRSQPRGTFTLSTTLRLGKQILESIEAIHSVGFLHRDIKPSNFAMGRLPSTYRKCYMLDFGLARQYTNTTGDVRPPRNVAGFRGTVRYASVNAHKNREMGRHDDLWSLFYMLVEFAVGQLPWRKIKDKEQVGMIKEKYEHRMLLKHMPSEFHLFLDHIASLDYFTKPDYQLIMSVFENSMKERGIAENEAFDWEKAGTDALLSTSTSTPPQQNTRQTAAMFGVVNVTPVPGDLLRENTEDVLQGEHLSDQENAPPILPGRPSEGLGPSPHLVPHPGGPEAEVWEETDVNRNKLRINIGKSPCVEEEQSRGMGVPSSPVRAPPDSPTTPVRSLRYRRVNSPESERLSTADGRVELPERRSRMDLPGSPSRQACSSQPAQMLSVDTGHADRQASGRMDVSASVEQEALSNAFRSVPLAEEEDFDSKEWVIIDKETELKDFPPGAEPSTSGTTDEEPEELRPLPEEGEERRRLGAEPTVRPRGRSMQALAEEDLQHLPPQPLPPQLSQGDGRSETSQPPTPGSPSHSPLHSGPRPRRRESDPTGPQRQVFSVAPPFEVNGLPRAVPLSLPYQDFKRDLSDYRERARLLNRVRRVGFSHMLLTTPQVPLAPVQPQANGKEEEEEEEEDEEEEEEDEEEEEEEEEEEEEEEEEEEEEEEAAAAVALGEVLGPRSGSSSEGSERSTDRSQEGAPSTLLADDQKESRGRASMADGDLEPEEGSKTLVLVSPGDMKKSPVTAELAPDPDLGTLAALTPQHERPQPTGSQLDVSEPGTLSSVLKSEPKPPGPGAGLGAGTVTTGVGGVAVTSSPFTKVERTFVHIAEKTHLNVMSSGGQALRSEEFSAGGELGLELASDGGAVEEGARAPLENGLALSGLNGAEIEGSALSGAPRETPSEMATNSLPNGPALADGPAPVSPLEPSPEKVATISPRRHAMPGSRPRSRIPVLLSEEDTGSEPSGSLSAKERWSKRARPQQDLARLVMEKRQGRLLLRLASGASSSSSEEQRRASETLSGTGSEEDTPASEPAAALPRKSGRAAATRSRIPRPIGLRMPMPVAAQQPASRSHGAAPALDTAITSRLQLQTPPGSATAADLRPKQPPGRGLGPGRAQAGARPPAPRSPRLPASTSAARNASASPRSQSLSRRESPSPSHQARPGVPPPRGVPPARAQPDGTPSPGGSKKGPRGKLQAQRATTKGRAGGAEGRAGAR
Chain of RAC-gamma serine/threonine-protein kinase (Homo sapiens) (Q9Y243 whole entry): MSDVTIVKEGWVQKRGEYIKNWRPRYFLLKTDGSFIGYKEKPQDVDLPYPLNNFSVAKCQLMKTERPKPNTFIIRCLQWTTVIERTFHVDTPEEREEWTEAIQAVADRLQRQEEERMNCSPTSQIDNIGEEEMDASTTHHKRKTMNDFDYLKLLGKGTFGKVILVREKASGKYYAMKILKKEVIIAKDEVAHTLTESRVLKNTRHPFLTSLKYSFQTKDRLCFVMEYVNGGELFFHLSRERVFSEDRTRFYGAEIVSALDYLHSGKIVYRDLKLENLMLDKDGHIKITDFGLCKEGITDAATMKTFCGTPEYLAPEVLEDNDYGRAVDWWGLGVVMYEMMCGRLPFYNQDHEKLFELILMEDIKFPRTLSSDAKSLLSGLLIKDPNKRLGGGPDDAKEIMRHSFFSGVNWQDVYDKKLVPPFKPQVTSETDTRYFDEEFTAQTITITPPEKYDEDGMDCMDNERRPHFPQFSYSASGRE
Chain of Ephrin type-A receptor 4 (Homo sapiens) (P54764 whole entry): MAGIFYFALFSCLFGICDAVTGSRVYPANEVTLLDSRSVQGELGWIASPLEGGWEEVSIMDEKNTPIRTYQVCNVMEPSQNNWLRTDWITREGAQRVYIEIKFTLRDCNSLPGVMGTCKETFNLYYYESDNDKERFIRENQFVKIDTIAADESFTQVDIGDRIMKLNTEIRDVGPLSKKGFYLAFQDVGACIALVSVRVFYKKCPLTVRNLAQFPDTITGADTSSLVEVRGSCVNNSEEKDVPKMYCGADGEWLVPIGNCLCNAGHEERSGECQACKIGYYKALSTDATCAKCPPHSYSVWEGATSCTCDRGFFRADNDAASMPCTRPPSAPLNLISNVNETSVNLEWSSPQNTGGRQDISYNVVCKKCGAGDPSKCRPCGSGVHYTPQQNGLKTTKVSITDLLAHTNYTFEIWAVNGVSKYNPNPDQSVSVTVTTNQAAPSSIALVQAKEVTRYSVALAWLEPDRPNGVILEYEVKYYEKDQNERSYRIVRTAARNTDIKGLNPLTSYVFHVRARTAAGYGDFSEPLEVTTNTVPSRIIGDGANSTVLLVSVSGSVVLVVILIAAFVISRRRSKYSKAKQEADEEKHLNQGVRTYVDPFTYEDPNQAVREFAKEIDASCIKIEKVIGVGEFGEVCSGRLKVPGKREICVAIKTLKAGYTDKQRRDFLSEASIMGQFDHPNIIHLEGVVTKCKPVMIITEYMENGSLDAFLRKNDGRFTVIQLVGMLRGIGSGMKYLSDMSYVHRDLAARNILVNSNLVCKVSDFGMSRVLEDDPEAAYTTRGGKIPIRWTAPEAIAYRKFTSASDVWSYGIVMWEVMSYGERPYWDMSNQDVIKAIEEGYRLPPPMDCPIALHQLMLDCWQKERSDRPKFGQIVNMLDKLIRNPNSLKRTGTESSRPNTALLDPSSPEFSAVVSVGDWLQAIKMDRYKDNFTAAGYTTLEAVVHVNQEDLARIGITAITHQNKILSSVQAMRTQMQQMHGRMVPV

Structure (SMILES): O=C(N[C@@H](C1CC1)C(F)(F)F)c1cc(-c2cnn3cc(-c4ccc(F)cc4)cnc23)cs1
- fold change (FC) [1]: 0.03
- fold change (FC) [2]: 0.15

Structure (SMILES): CNC(=O)c1ccccc1Oc1nc(Nc2cc(OC)c(OC)c(OC)c2)ncc1Br
- fold change (FC) [3]: 0
- inhibition [4]: 15%
- fold change (FC) [5]: 0

Structure (SMILES): CC(C)[C@H](NC(=O)c1cc(-c2cnn3cc(-c4ccc(OCCN5CCCCC5)cc4)cnc23)cs1)C(F)(F)F
- inhibition [6]: 3%
- fold change (FC) [7]: 0
- inhibition [8]: 90%
- inhibition [9]: 8%
